Data on 15 compounds can be found in ChEMBL document CHEMBL4177644, “Design, synthesis and biological activity of 3-pyrazine-2-yl-oxazolidin-2-ones as novel, potent and selective inhibitors of mutant isocitrate dehydrogenase 1” (Bioorg Med Chem, 2017).

A short description of data set [1]: Permeability of compound at 25 ug/ml after 18 hrs by PAMPA-BBB assay. The following applies: read-out: Peff. It counts as ADME. An outline of the steps:
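PAMPA-BBB with porcine polar brain lipid (20 mg/mL, 4 µL per filter). DMSO stock 5 mg/ml diluted in PBS to 25 ug/ml final, 300 uL in donor, 150 µL PBS in acceptor. Sandwich left 18 h at room temperature. Acceptor and reference concentrations read by UV plate reader, Pe calculated by formula. Mean ± SD of three independent experiments.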
(In PAMPA a lipid-coated filter parts donor from acceptor wells.)

The test system of data set [2] is HEK-293T. The data set can be described thus: Cytotoxicity against HEK293T cells harboring WT-IDH1 at 10 uM after 72 hrs by CellTiter-Glo assay. It counts as cell-based. As to conditions: human. An outline of the steps:
(§1)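 HEK-293T cells stably carrying IDH1 wild-type (pMXs-IDH1wt-IRES-BsdR, blasticidin-selected), 10 000 cells per well in DMEM with 10% FCS, 37 °C, 5% CO2. Compound added at the stated concentration for 72 h. Viability read by CellTiter-Glo luminescence.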
In general terms: ATP-based viability assays read luminescence as a measure of living cells.

The test system of data set [3] is Isocitrate dehydrogenase [NADP] cytoplasmic (Homo sapiens), O75874 [R132C]. The data set can be described thus: Inhibition of IDH1 R132C mutant (unknown origin) expressed in HEK293T cells assessed as reduction in D-2-HG levels at 50 uM after 72 hrs relative to control; values are per cent of control.
Sequence of Isocitrate dehydrogenase [NADP] cytoplasmic (Homo sapiens), O75874 [R132C] (O75874 whole entry R132C): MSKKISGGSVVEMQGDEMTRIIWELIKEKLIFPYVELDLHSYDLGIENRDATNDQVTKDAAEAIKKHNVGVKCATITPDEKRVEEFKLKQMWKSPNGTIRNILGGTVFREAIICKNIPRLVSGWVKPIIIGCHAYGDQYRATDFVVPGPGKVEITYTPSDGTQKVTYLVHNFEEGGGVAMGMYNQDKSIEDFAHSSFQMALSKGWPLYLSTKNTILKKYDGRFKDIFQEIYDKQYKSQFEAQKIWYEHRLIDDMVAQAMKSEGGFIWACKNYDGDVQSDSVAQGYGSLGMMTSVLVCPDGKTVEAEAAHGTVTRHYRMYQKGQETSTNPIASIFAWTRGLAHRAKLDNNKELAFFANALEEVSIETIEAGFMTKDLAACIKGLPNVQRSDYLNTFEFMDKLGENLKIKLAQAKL
Data set [4] relates to Isocitrate dehydrogenase [NADP] cytoplasmic (Homo sapiens), O75874 [R132H]. The data set can be described thus: Inhibition of IDH1 R132H mutant (unknown origin) expressed in HEK293T cells assessed as reduction in D-2-HG levels at 10 uM after 72 hrs relative to control; values are per cent of control.
Sequence of Isocitrate dehydrogenase [NADP] cytoplasmic (Homo sapiens), O75874 [R132H] (O75874 whole entry R132H): as the sequence (O75874 whole entry R132C) above, with C132H counted along it
The test system is the same in data set [5]. The data set can be described thus: Inhibition of IDH1 R132H mutant (unknown origin) expressed in HEK293T cells assessed as reduction in D-2-HG levels at 50 uM after 72 hrs relative to control; values are per cent of control.
The subject of data set [6] is Isocitrate dehydrogenase [NADP] cytoplasmic (Homo sapiens), O75874 [R132C]. The data set can be described thus: Inhibition of IDH1 R132C mutant (unknown origin) expressed in HEK293T cells assessed as reduction in D-2-HG levels at 10 uM after 72 hrs relative to control; values are per cent of control.
Data set [7] concerns HEK-293T. The data set can be described thus: Cytotoxicity against HEK293T cells harboring WT-IDH1 at 50 uM after 72 hrs by CellTiter-Glo assay. As to conditions: human. It counts as cell-based. An outline of the steps:
as §1

Data set [8] can be described thus: Cytotoxicity against HEK293T cells harboring WT-IDH1 assessed as cell survival at 10 uM after 72 hrs by CellTiter-Glo assay relative to control. It counts as cell-based, HEK-293T. The following applies: human, read-out: Survival. The essentials: (§2)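 HEK293 cells stably expressing wild-type IDH1 (cDNA in pMXs-GW-IRES-BsdR, transfected with FuGene HD, selected with blasticidin S), grown in DMEM with 10% fetal calf serum and 1% penicillin/streptomycin at 37 °C, 5% CO2. Seeded at 10 000 cells/well in 96-well plates, treated with compound for 72 h; viability read by CellTiter-Glo luminescence.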

Data set [9] is described as follows: Cytotoxicity against HEK293T cells harboring WT-IDH1 assessed as cell survival at 50 uM after 72 hrs by CellTiter-Glo assay relative to control. As to conditions: human, read-out: Survival. It counts as cell-based, HEK-293T. An outline of the steps: as §2

For `CNCCCN1c2ccccc2CCc2ccccc21` [DESIPRAMINE], the Papp at 18 h, 25 ug/ml in [1] was determined as 8.82 ×10⁻⁶ cm/s.

Usually residual activity stands for the signal under treatment as a percentage of the control signal. In the case of `CC(C)[C@H]1COC(=O)N1c1cncc(N[C@@H](C)c2ccc(-c3ccc4ccccc4c3)cc2)n1`, the Activity entry with HEK-293T [2] is reported as “Non-Toxic”. Further, the residual activity in data set [3] worked out at 73.9%; in data set [4] it was 85.4%; in data set [5] it was 39.5%; in data set [6] it was 71.3%.

With `Cc1noc(C)c1-c1ccc([C@H](C)Nc2cncc(N3C(=O)OC[C@@H]3C(C)C)n2)cc1`, the Activity result is recorded as “Non-Toxic” in the data set on HEK-293T [2] and “Toxic” with HEK-293T [7]. Moreover, the residual activity in data set [3] stood at 30.2%; in data set [4], 47.9%; in [5] it was 21.5%; in data set [6], 54.1%.

Turning to `CC(C)[C@H]1COC(=O)N1c1cncc(N[C@@H](C)c2ccc(-c3ccccc3)cc2)n1`, the Activity entry with HEK-293T [2] is “Non-Toxic”. Also, the residual activity was 108% in [3], 50% in [4], 38.8% in data set [5] and 50.4% in data set [6].

For the compound `Cc1ccccc1-c1ccc([C@H](C)Nc2cncc(N3C(=O)OC[C@@H]3C(C)C)n2)cc1`, in the data set with HEK-293T [2], the Activity result was “Non-Toxic”. The residual activity in data set [3] amounted to 29.1%; in data set [4], 39.2%; in [5] it was 28.3%; in [6], 44.6%.

For the compound `Cc1ccc(-c2ccc([C@H](C)Nc3cncc(N4C(=O)OC[C@@H]4C(C)C)n3)cc2)cc1`, the Activity result in the data set on HEK-293T [2] is reported as “Non-Toxic”. Also, the residual activity came out at 54.8% in [3], 70.5% in data set [4], 38.7% in [5] and 74.9% in data set [6].

On to `CC(C)[C@H]1COC(=O)N1c1cncc(N[C@@H](C)c2ccc(-c3cccc(F)c3)cc2)n1`, for which, in the data set on HEK-293T [2], the Activity entry was “Non-Toxic”. Further, the residual activity in data set [3] stood at 50.6%; in data set [4], 97.2%; in data set [5] it was 34.7%; in [6], 116%.

Take `COc1ccccc1-c1ccc([C@H](C)Nc2cncc(N3C(=O)OC[C@@H]3C(C)C)n2)cc1`: the Activity entry in the data set on HEK-293T [2] is “Non-Toxic”. In addition, the viability at 72 h, 10 µM in data set [8] amounted to 89.8%. Further, the viability at 72 h, 50 µM in data set [9] came out at 74.5%. In data set [1], the Papp at 18 h, 25 ug/ml was 6.65 ×10⁻⁶ cm/s. The residual activity is 28.2% in data set [3], 31.9% in [4], 24.6% in data set [5] and 40.6% in data set [6].

On to `CC(C)[C@H]1COC(=O)N1c1cncc(N[C@@H](C)c2ccc(-c3ccc(C(F)(F)F)cc3)cc2)n1`, for which the Activity entry is reported as “Non-Toxic” in the data set on HEK-293T [2] and “Toxic” in the data set with HEK-293T [7]. Further, the residual activity is 27.4% in data set [3], 28% in data set [4], 30.7% in data set [5] and 39.9% in [6].

For the compound `Cc1cccc(-c2ccc([C@H](C)Nc3cncc(N4C(=O)OC[C@@H]4C(C)C)n3)cc2)c1`, the Activity entry in the data set with HEK-293T [2] is “Non-Toxic”. Moreover, the residual activity in data set [3] came to 29.7%; in data set [4] it was 49.7%; in [5], 28.5%; in [6] it was 51.1%.

With `CC(C)[C@H]1COC(=O)N1c1cncc(N[C@@H](C)c2ccc(-c3ccc(F)cc3)cc2)n1`, the Activity entry with HEK-293T [2] is on record as “Non-Toxic”; in the data set with HEK-293T [7] it was “Toxic”. Moreover, the residual activity was found to be 51.3% in data set [3], 34.3% in [4], 33% in [5] and 39% in data set [6].

As for `COc1ccc(-c2ccc([C@H](C)Nc3cncc(N4C(=O)OC[C@@H]4C(C)C)n3)cc2)cc1`, the Activity entry with HEK-293T [2] is on record as “Non-Toxic”. Moreover, the residual activity stood at 51.7% in data set [3], 47.7% in data set [4], 31.9% in data set [5] and 51.3% in [6].

With `CC(C)[C@H]1COC(=O)N1c1ccnc(N[C@@H](C)c2ccc(-c3ccccn3)cc2)n1`, the Activity result with HEK-293T [2] is on record as “Non-Toxic”. The residual activity in data set [3] amounted to 29.7%; in [4], 33.9%; in [5], 24.7%.

`CC(C)[C@H]1COC(=O)N1c1cncc(N[C@@H](C)c2ccc(-c3ccccc3F)cc2)n1`: the Activity entry in the data set on HEK-293T [2] is reported as “Non-Toxic”. Further, the residual activity in data set [3] was found to be 44.1%; in data set [4] it was 78.4%; in [5], 28%; in data set [6], 89.9%.

With `COc1cccc(-c2ccc([C@H](C)Nc3cncc(N4C(=O)OC[C@@H]4C(C)C)n3)cc2)c1`, in the data set with HEK-293T [2], the Activity result is listed as “Non-Toxic”. The residual activity in data set [3] stood at 41.7%; in data set [4], 59.8%; in data set [5] it was 33.9%; in [6], 86%.
